# Measured values published in ChEMBL document CHEMBL1629668, “Activity of anidulafungin in a murine model of Candida krusei infection: evaluation of mortality and disease burden by quantitative tissue cultures and measurement of serum (1,3)-beta-D-glucan levels” (2009).
# Active and inactive are the calls of the source. Numbered stars: 1 amine (or outer) side, 2 acyl side, 3 side chain; on linkers, the order of the positions; unused ones are H or OH. Bridge positions count the residues as written; N and C are the ends. Square brackets hold non-standard residues; d marks the D form. Peptide text beside a SMILES is read from it. * marks the point of attachment. pTerphenylCO(4''-OnC5H11) = CCCCCOc1ccc(-c2ccc(-c3ccc(C(=O)*)cc3)cc2)cc1; Orn(4R-OH,5R-OH) = O=C([C@H](C[C@@H](O)[C@@H](O)N[*:3])N[*:1])[*:2]; hTyr(3S-OH,4S-OH) = N[C@H](C(=O)O)[C@H](O)[C@@H](O)c1ccc(O)cc1; Pro(3S-OH,4S-Me) = C[C@H]1CN[C@H](C(=O)O)[C@H]1O; Hyp = O=C(O)[C@@H]1C[C@@H](O)CN1
# Key:
# [1] = tested on: Pichia kudriavzevii; test: Antimicrobial activity against Candida krusei LMR 39-14 infected in immunosuppressed CF-1 mouse assessed as decrease in kidney bacterial burden at 1 mg/kg, ip administered once daily for 5 days measured after 10 days (Rvb= 5.22); format: functional; conditions: route intraperitoneal
# Procedure, shortened: (§1)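 C. krusei clinical bloodstream isolate given IV by tail vein at 1.3×10^7 to 1.5×10^7 CFU/mouse, with inoculum confirmed by plating. Mice immunosuppressed with 5-FU 200 mg/kg i.p. 3 days before and dexamethasone 4 mg/kg s.c. on the day of infection. Treatment i.p. q24h for 5 days. Five mice/group killed day 5 or day 10. Both kidneys homogenized and plated on Sabouraud agar for 48 h; log10 CFU/g; detection limit 40 CFU/g; ANOVA; duplicate runs pooled.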
# [2] = tested on: Pichia kudriavzevii; test: Antimicrobial activity against Candida krusei LMR 39-14 infected in immunosuppressed CF-1 mouse assessed as serum 1,3-beta-D-glucan level at 1 mg/kg, ip administered once daily for 5 days measured after 5 days (Rvb= 6.66); format: functional; conditions: route intraperitoneal
# [3] = tested on: Pichia kudriavzevii; test: Antimicrobial activity against Candida krusei LMR 39-14 infected in immunosuppressed CF-1 mouse assessed as increased survival of mouse at 1 mg/kg, ip administered once daily for 5 days relative to control; format: functional, organism-based; design: dose 1 mg/kg
# Procedure, shortened: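 Immunosuppression used 5-FU 200 mg/kg i.p. on day −3 and dexamethasone 4 mg/kg s.c. on day 0. C. krusei bloodstream isolate was given IV via tail vein at 1.3×10^7 to 1.5×10^7 CFU. Drug i.p. q24h for 5 days, saline placebo. Fifteen mice/group per run followed for survival; experiment in duplicate, pooled. Kaplan-Meier estimates compared by log-rank test.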
# [4] = tested on: Pichia kudriavzevii; test: Antimicrobial activity against Candida krusei LMR 39-14 infected in immunosuppressed CF-1 mouse assessed as decrease in kidney bacterial burden at 1 mg/kg, ip administered once daily for 5 days measured after 5 days (Rvb= 6.66); format: functional; conditions: route intraperitoneal; procedure, shortened: as §1
# [5] = tested on: Pichia kudriavzevii; test: Antimicrobial activity against Candida krusei LMR 39-14 infected in immunosuppressed CF-1 mouse assessed as serum 1,3-beta-D-glucan level at 1 mg/kg, ip administered once daily for 5 days measured after 10 days (Rvb= 5.22); format: functional; conditions: route intraperitoneal
# [6] = tested on: Pichia kudriavzevii; test: Antimicrobial activity against Candida krusei by […]; format: functional
# [7] = tested on: Pichia kudriavzevii; test: Antimicrobial activity against Candida krusei LMR 39-14 by M27-A3 microdilution method; format: functional
# [8] = tested on: Pichia kudriavzevii; test: Antimicrobial activity against Candida krusei LMR 39-14 infected in immunosuppressed CF-1 mouse assessed as decrease in kidney bacterial burden at 20 mg/kg, ip administered once daily for 5 days measured after 10 days (Rvb= 5.22); format: functional; conditions: route intraperitoneal
# [9] = tested on: Pichia kudriavzevii; test: Antimicrobial activity against Candida krusei LMR 39-14 infected in immunosuppressed CF-1 mouse assessed as decrease in kidney bacterial burden at 10 mg/kg, ip administered once daily for 5 days measured after 5 days (Rvb= 6.66); format: functional; conditions: route intraperitoneal
# [10] = tested on: Pichia kudriavzevii; test: Antimicrobial activity against Candida krusei LMR 39-14 infected in immunosuppressed CF-1 mouse assessed as serum 1,3-beta-D-glucan level at 10 mg/kg, ip administered once daily for 5 days measured after 5 days (Rvb= 6.66); format: functional; conditions: route intraperitoneal
# Procedure, shortened: (§2)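 Serum (1,3)-β-D-glucan in immunosuppressed CF-1 mice (5-FU 200 mg/kg i.p. day −3, dexamethasone 4 mg/kg s.c. day 0) infected i.v. with 1.3×10^7 to 1.5×10^7 CFU. Mice dosed i.p. q24h for 5 days with saline placebo. Blood taken from five mice per group on day 5 or 10 post-inoculation and assayed with the Fungitell kit (threshold 31 pg/ml). Groups compared by Kruskal-Wallis; duplicate runs pooled.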
# [11] = tested on: Pichia kudriavzevii; test: Antimicrobial activity against Candida krusei LMR 39-14 infected in immunosuppressed CF-1 mouse assessed as increased survival of mouse at 20 mg/kg, ip administered once daily for 5 days relative to control; format: functional, organism-based; design: dose 20 mg/kg
# Procedure, shortened: (§3)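 Same immunosuppressed CF-1 model: 5-FU 200 mg/kg i.p. on day −3, dexamethasone 4 mg/kg s.c. on day 0, i.v. tail inoculation of 1.3×10^7 to 1.5×10^7 CFU. Treatment i.p. q24h for 5 days with saline placebo. Fifteen mice per group observed for survival; run in duplicate with data pooled; Kaplan-Meier estimates compared by log-rank test.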
# [12] = tested on: Pichia kudriavzevii; test: Antimicrobial activity against Candida krusei LMR 39-14 infected in immunosuppressed CF-1 mouse assessed as decrease in kidney bacterial burden at 20 mg/kg, ip administered once daily for 5 days measured after 5 days (Rvb= 5.22); format: functional; conditions: route intraperitoneal
# [13] = tested on: Pichia kudriavzevii; test: Antimicrobial activity against Candida krusei LMR 39-14 infected in immunosuppressed CF-1 mouse assessed as increased survival of mouse at 10 mg/kg, ip administered once daily for 5 days relative to control; format: functional, organism-based; design: dose 10 mg/kg; procedure, shortened: as §3
# [14] = tested on: Pichia kudriavzevii; test: Antimicrobial activity against Candida krusei LMR 39-14 infected in immunosuppressed CF-1 mouse assessed as serum 1,3-beta-D-glucan level at 20 mg/kg, ip administered once daily for 5 days measured after 5 days (Rvb= 5.22); format: functional; conditions: route intraperitoneal; procedure, shortened: as §2
# [15] = tested on: Pichia kudriavzevii; test: Antimicrobial activity against Candida krusei LMR 39-14 infected in immunosuppressed CF-1 mouse assessed as serum 1,3-beta-D-glucan level at 10 mg/kg, ip administered once daily for 5 days measured after 10 days (Rvb= 5.22); format: functional; conditions: route intraperitoneal; procedure, shortened: as §2
# [16] = tested on: Pichia kudriavzevii; test: Antimicrobial activity against Candida krusei LMR 39-14 infected in immunosuppressed CF-1 mouse assessed as serum 1,3-beta-D-glucan level at 20 mg/kg, ip administered once daily for 5 days measured after 10 days (Rvb= 5.22); format: functional; conditions: route intraperitoneal; procedure, shortened: as §2
# [17] = tested on: Pichia kudriavzevii; test: Antimicrobial activity against Candida krusei LMR 39-14 infected in immunosuppressed CF-1 mouse assessed as decrease in kidney bacterial burden at 10 mg/kg, ip administered once daily for 5 days measured after 10 days (Rvb= 5.22); format: functional; conditions: route intraperitoneal
# [18] = tested on: Pichia kudriavzevii; test: Antimicrobial activity against Candida krusei LMR 39-14 infected in immunosuppressed CF-1 mouse assessed as increased survival of mouse at 40 mg/kg, ip administered once daily for 5 days relative to control; format: functional, organism-based; design: dose 40 mg/kg; procedure, shortened: as §3
# [19] = tested on: Pichia kudriavzevii; test: Antimicrobial activity against Candida krusei LMR 39-14 infected in immunosuppressed CF-1 mouse assessed as serum 1,3-beta-D-glucan level at 40 mg/kg, ip administered once daily for 5 days measured after 10 days (Rvb= 5.22); format: functional; conditions: route intraperitoneal; procedure, shortened: as §2
# [20] = tested on: Pichia kudriavzevii; test: Antimicrobial activity against Candida krusei LMR 39-14 infected in immunosuppressed CF-1 mouse assessed as serum 1,3-beta-D-glucan level at 40 mg/kg, ip administered once daily for 5 days measured after 5 days (Rvb= 6.66); format: functional; conditions: route intraperitoneal; procedure, shortened: as §2
# [21] = tested on: Pichia kudriavzevii; test: Antimicrobial activity against Candida krusei LMR 39-14 infected in immunosuppressed CF-1 mouse assessed as decrease in kidney […] burden at 40 mg/kg, ip administered once daily for 5 days measured after 10 days (Rvb= 5.22); format: functional; conditions: route intraperitoneal
# [22] = tested on: Pichia kudriavzevii; test: Antimicrobial activity against Candida krusei LMR 39-14 infected in immunosuppressed CF-1 mouse assessed as decrease in kidney bacterial burden at 40 mg/kg, ip administered once daily for 5 days measured after 5 days (Rvb= 6.66); format: functional; conditions: route intraperitoneal
smiles,measurement,setting,value
C[C@@H]1[C@H](O)[C@@H](C)/C=C/C=C/C=C/C=C/C=C/C=C/C=C/[C@H](O[C@@H]2O[C@H](C)[C@@H](O)[C@H](N)[C@@H]2O)C[C@@H]2O[C@](O)(C[C@@H](O)C[C@@H](O)[C@H](O)CC[C@@H](O)C[C@@H](O)CC(=O)O[C@H]1C)C[C@H](O)[C@H]2C(=O)O [AMPHOTERICIN B],log10CFU/g,[1],4.96
same,Activity,[2],2559 pg/mL
same,Activity,[3],Active
same,log10CFU/g,[4],5.95
same,Activity,[5],1742 pg/mL
"CCCCCOc1ccc(-c2ccc(-c3ccc(C(=O)N[C@H]4C[C@@H](O)[C@@H](O)NC(=O)[C@@H]5[C@@H](O)[C@@H](C)CN5C(=O)[C@H]([C@@H](C)O)NC(=O)[C@H]([C@H](O)[C@@H](O)c5ccc(O)cc5)NC(=O)[C@@H]5C[C@@H](O)CN5C(=O)[C@H]([C@@H](C)O)NC4=O)cc3)cc2)cc1 [ANIDULAFUNGIN] ({pTerphenylCO(4''-OnC5H11)}-[Orn(4R-OH,5R-OH)]T[Hyp][hTyr(3S-OH,4S-OH)]T[Pro(3S-OH,4S-Me)]; lactam 1-C)",MIC90,[6],0.06 µg/mL
same,MIC,[7],0.06 µg/mL
same,log10CFU/g,[8],1.59
same,log10CFU/g,[9],4.06
same,Activity,[10],256 pg/mL
same,Activity,[11],Active
same,log10CFU/g,[12],3.97
same,Activity,[13],Active
same,Activity,[14],351 pg/mL
same,Activity,[15],624 pg/mL
same,Activity,[16],693 pg/mL
same,log10CFU/g,[17],0.96
OC(Cn1cncn1)(Cn1cncn1)c1ccc(F)cc1F [FLUCONAZOLE],Activity,[18],Active
same,MIC,[7],> 64 µg/mL
same,Activity,[19],1292 pg/mL
same,Activity,[20],2714 pg/mL
same,log10CFU/g,[21],4.77
same,log10CFU/g,[22],7.01
